This excerpt belongs to a sample that is enriched for hits.
UPR CHOP act – apoptotic UPR (CHOP) activation | CHO-CHOP luciferase reporter, luminescence; percent of tunicamycin response over DMSO baseline | activation, % at 10 µM | 330,000 tested, 0.34% active | AID 449763;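 active means at 10 µM dose, activation of 40% or more, normalized to positive control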;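 further: 100% = tunicamycin at 10 µg/mL and 0% = DMSO alone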
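Assay system: CHO cells with stable CHOP pathway luciferase reporter; Buffer or medium: F12 plus 10% serum; Times: 16-18 h cell attachment, then 6 h compound exposure, 37 °C; Signal: luciferase luminescence; Read-out basis: percent activation relative to tunicamycin control; Control set: tunicamycin high control, DMSO low control.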
CHOP inhibitor – blocks CHOP induction under ER stress. CHO-K1 CHOP-promoter luciferase, tunicamycin-induced, 15-18 h. inhibition, % at 10 µM. 220,000 tested, 3.8% active. AID 2732;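 active means compounds that reduced the stress-induced luciferase reporter signal by more than about 70% of percent inhibition, limit read from the data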;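 further: 0% = tunicamycin plus vehicle and 100% = wells without tunicamycin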
UPR XBP1 act – adaptive UPR (XBP1) activation. activation, % at 20 µM. CHO-XBP1 luciferase reporter, IRE1-XBP1 UPR activation, luminescence; percent of tunicamycin response, DMSO as zero. 330,000 tested, 0.33% active. AID 463104;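 active means versus positive control, 20 µM dose yields 30% or more activation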;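 further: 100% = tunicamycin at 10 µg/mL and 0% = DMSO only wells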
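Material: IRE1-XBP1 luciferase reporter CHO line / Quantity: one thousand reporter cells per well / Buffer or medium: F12 with 10% serum / Compound: 20 µM single concentration, DMSO 1% / Times: 6 h treatment, 37 °C / Detection: Steady-Glo luciferase glow luminescence, 10 min after reagent addition / Benchmarks: tunicamycin high, DMSO low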
VLA-4 inh – inhibition in a human VLA-4 binding assay | P13612 | VLA-4 expressing cells, ligand binding flow cytometry | inhibition, % (about 7 µM as worked out from the volumes in the protocol) | 330,000 tested, 0.2% active; in the data active means inhibition above about 50%
Target sequence (P13612 whole entry, looked up): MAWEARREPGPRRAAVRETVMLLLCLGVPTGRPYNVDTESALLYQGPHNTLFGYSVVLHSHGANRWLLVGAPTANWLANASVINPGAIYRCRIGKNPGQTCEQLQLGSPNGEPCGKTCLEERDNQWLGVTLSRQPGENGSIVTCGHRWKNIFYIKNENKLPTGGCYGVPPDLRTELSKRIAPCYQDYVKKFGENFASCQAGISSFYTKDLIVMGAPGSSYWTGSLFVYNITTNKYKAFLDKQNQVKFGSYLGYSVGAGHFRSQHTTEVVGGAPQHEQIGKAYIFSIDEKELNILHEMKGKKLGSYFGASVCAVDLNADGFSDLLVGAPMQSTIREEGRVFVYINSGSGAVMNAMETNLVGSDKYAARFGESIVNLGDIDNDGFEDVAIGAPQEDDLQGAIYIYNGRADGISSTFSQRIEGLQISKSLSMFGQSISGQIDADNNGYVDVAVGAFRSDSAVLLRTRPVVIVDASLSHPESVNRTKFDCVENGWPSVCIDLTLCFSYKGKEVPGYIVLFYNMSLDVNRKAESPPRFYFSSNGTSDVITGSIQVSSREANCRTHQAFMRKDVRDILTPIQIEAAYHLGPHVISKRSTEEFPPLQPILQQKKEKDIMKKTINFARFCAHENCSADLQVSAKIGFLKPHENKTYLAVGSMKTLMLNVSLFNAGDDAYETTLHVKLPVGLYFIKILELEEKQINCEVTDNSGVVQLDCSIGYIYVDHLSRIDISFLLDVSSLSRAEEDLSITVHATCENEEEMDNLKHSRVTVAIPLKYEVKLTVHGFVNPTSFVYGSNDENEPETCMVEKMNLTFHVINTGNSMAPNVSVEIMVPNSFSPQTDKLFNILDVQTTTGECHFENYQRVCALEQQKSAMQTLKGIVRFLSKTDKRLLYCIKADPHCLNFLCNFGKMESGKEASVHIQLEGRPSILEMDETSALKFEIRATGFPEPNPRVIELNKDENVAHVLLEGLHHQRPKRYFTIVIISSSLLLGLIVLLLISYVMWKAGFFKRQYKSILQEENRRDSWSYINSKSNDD
B2AR ag – human beta-2 adrenergic receptor agonism by FAP | P07550 | AID 504454 | Am2.2-beta2AR cells, FAP receptor internalization, flow cytometry | response, % (no concentration beside the values) | 340,000 tested, 0.43% active;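 active means response above a set limit, near 3 SD of response in nonfluorescent compounds, cut at about 42% in these data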
CHOP UPR conf – confirmation of apoptotic unfolded protein response (CHOP) activators. CHO-CHOP cells, CHOP-luciferase reporter luminescence; percent of tunicamycin response, DMSO as zero. activation, % at 10 µM. 1,000 tested, 64% active. AID 463112. shares compounds with UPR CHOP act; in the data active means activation above about 33%;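 further: 0% = DMSO wells and 100% = tunicamycin 10 µg/mL wells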
* hit, by the source's call; . = no result given.

SMILES | UPR CHOP act | CHOP inhibitor | UPR XBP1 act | VLA-4 inh | B2AR ag | CHOP UPR conf
C[C@H](CO)N1C[C@H](C)[C@@H](CN(C)Cc2ccncc2)Oc2c(NS(=O)(=O)c3cccs3)cccc2C1=O | -1.0 | . | -3.1 | 2.4 | -0.6 | .
O=C(Nc1ccc(S(=O)(=O)N2CCOCC2)cc1)c1ccc([N+](=O)[O-])o1 | 139.0* | -89.2 | -0.5 | 24.1 | 13.5 | 97.8*
COc1ccc(-c2cc3ccccc3oc2=O)cc1NC(=S)NC(=O)c1ccc2c(c1)OCCO2 | 86.5* | -13.1 | 198.5* | -171.9 | 42.5* | 55.0*
O=C(Nc1ccc(N2CCOCC2)cc1)c1ccc([N+](=O)[O-])o1 | 56.9* | . | -0.4 | 8.9 | 5.8 | 61.4*
O=C(CCl)Nc1cccc(S(=O)(=O)NC2=NCCCCC2)c1 | 166.8* | . | 19.6 | 6.1 | 2.2 | 81.3*
COC(=O)c1cc(=O)n(CCc2ccc(OC)c(OC)c2)c(=Nc2ccc(F)c(Cl)c2)s1 | 40.9* | -22.4 | 12.8 | 40.3 | 21.9 | 63.0*
CC(C)(O)CN(CCCNC(=S)Nc1ccccc1)C(=S)Nc1ccccc1 | . | . | . | . | -17.3 | .
C=CCNC(=S)N/N=C(\C)c1ccccn1 | 211.4* | 39.6 | 1.4 | 5.0 | 13.8 | 203.3*
CCN(CC(=O)Nc1ccc(NC(C)=O)cc1)C(=O)CN1C(=O)NC(C)(c2ccc3ccccc3c2)C1=O (stereo not drawn) | . | . | . | . | -4.2 | .
CCc1nnc(NC(=O)c2nc(S(=O)(=O)Cc3cccc(C)c3)ncc2Cl)s1 | 71.9* | . | -10.6 | -0.4 | 13.7 | 29.7
CC(=O)Nc1ccc(Oc2nc(C(F)(F)F)nc3ccccc23)cc1 | 0.5 | . | -0.1 | 7.6 | -19.9 | .
COc1cc(CNc2ccc3[nH]c(=O)[nH]c3c2)cc(Br)c1OCc1ccc(F)cc1 | 67.3* | . | 2.5 | -7.8 | -8.1 | 28.2
CC1(C)CC(=O)C2=C(C1)N=c1s/c(=C/c3ccc(F)c(F)c3)c(=O)n1C2c1ccc(F)cc1 (stereo not drawn) | 40.2* | -24.7 | 2.5 | -6.1 | 3.4 | 28.9
CC(C(=O)NC1=NCCS1)N1C(=O)c2ccccc2C1=O (stereo not drawn) | -0.1 | 5.9 | -3.8 | 2.4 | -2.5 | .
Cc1cc(C)nc(Nc2ncc(O)n2-c2ccc(C)c(C)c2)n1 | -1.3 | 18.3 | 3.7 | -45.1 | 3.2 | .
O=C(Nc1ccc(S(=O)(=O)N2CCOCC2)cc1)c1ccc([N+](=O)[O-])s1 | 67.9* | . | 3.7 | 2.6 | 4.3 | 4.4
CCC(CC)COC(=O)C1=C(C)NC(=O)NC1c1cccc([N+](=O)[O-])c1 (stereo not drawn) | 0.3 | . | -1.6 | 5.9 | -7.5 | .
O=C(Nc1cccc(N2C(=O)C=CC2=O)c1)c1cccs1 | 123.8* | . | -5.9 | 35.3 | 52.8* | 11.7
Cn1nc(C(F)(F)F)c(/C=N/OC(=O)c2ccccc2Cl)c1SCc1ccc(Cl)cc1 | 2.1 | -0.1 | 9.0 | -8.5 | 5.3 | .
Cc1cc(C(=O)NNC(=O)c2ccccc2F)c2ccccc2n1 | 0.8 | . | -1.4 | 9.9 | 0.0 | .
CCCCN(S(=O)(=O)c1ccccc1)S(=O)(=O)c1ccccc1 | 0.2 | . | -0.7 | 13.4 | -0.6 | .
CN(c1ccc(O)cc1)c1nc(-c2cccs2)cs1 | 47.6* | 60.4 | 2.7 | 26.8 | 0.7 | 5.8
COc1ccc(/C=N/Nc2nc(-c3cccnc3)nc3ccccc23)cc1OC | 6.0 | -10.9 | 17.3 | -27.3 | 17.8 | .
CCN(CC)S(=O)(=O)c1cccc(C(=O)Nc2ccc(S(=O)(=O)NC3=NCCCCC3)cc2)c1 | 0.1 | . | -2.3 | -3.2 | -0.6 | .
Cc1ccc(-c2nn(-c3ccccc3)cc2NC(=O)CCl)cc1 | 81.6* | 104.5* | -5.3 | -12.1 | 7.8 | 0.3
SMILES | UPR CHOP act | CHOP inhibitor | UPR XBP1 act | VLA-4 inh | B2AR ag | CHOP UPR conf
Cn1c2ccccc2c(=O)c2c(=O)n(-c3ccccc3)c(-c3ccc(C(C)(C)C)cc3)nc21 | 58.9* | -41.3 | 20.9 | 23.5 | 0.0 | -1.5
Cc1cc(C)n2c(=O)c3ccc(Cl)cc3nc2c1C#N | 0.8 | -16.2 | 1.0 | 4.2 | -7.7 | .
CC(=O)c1c(C)[nH]c(C(=O)OCC(=O)N2CCc3ccccc3C2)c1C | -0.2 | . | 0.9 | 0.3 | 1.4 | .
O=C(/C=C/c1cccnc1)c1ccc(NC(=O)c2cccc(Br)c2)cc1 | 91.3* | -46.7 | 9.7 | 22.2 | 8.2 | 196.8*
O=C(Cc1c[nH]c2ccccc12)Nc1ccccc1N1CCOCC1 | -0.8 | 26.5 | 0.2 | 8.1 | 7.8 | .
CC(=O)n1cc(C(C[N+](=O)[O-])SCCN)c2ccccc21 (stereo not drawn) | 138.4* | -0.7 | 5.5 | 15.4 | 76.0* | -3.7
COc1ccc(-c2cc(C(F)(F)F)nc(S(=O)(=O)CCCC(=O)Nc3cccc(O)c3)n2)cc1OC | 55.4* | -125.0 | 6.2 | . | . | 22.2
O=C(CCN1C(=O)/C(=C/c2cccs2)SC1=S)N1CCCCC1 | 40.2* | . | -2.9 | 3.3 | -2.1 | 23.2
O=C(O)CCCC(=O)N1CCC(C(O)(c2ccccc2)c2ccccc2)CC1 | -1.2 | -10.3 | -1.6 | -3.5 | -0.3 | .
Cc1ccc(C)c2sc(N3CCN(C(=O)c4ccc([N+](=O)[O-])o4)CC3)nc12 | 82.8* | . | 6.8 | 12.5 | 7.4 | 60.8*
O=C(Nc1ccc([N+](=O)[O-])cc1)c1ccccc1 | 6.8 | . | -0.9 | 3.7 | 3.6 | .
CN(C(=O)COC(=O)c1ccc2c(c1)OCO2)C1CCCCC1 | 4.5 | . | -1.2 | 14.4 | -2.7 | .
CCS(=O)(=O)c1cc([N+](=O)[O-])c(Sc2ccccc2NC(C)=O)s1 | 59.3* | -182.5 | 1.5 | -1.0 | 7.0 | 14.7
COc1ccc(S(=O)(=O)n2nc(-c3ccc(Cl)cc3)cc2N)cc1OC | 0.5 | 67.1 | -2.7 | 42.1 | 13.6 | .
CCOC(=O)c1cnc(-n2nc(C)cc2C)nc1NNc1nc(C)cc(C)n1 | 0.9 | 4.5 | -1.2 | 2.2 | 0.0 | .
Cn1c(=N)n(CC(O)c2ccco2)c2ccccc21 (stereo not drawn) | 1.8 | 5.3 | -2.1 | -0.2 | 3.9 | .
CC(=O)Oc1ccc(OC(C)=O)c(SCCCCCN2CCOCC2)c1 | 72.8* | -220.3 | -4.0 | 7.4 | 0.8 | 33.2*
CCc1nnc(NC(=O)c2nc(S(=O)(=O)Cc3ccccc3)ncc2Cl)s1 | 59.3* | . | -9.3 | 6.0 | 0.0 | 12.9
O=C(Nc1nc2ccc(F)cc2s1)c1ccccn1 | 79.9* | 81.4* | -7.7 | 1.0 | . | 73.2*
COc1ccc(CCN2CCC(Nc3nc4ccccc4n3Cc3ccc(F)cc3)CC2)cc1 | 56.0* | . | 3.9 | 10.8 | 6.2 | 43.9*
O=C(NCCc1ccccc1)C1CCN(C(=O)c2ccc(F)cc2)CC1 | 1.5 | . | -1.3 | 8.6 | -0.9 | .
CCN(CC)c1ccc(/C=C2\SC(=O)N(C(C)C)C2=O)o1 | 111.7* | -68.8 | -3.5 | -43.9 | -51.1 | 14.7
O=C(N/N=C(\c1ccccc1)c1cccnc1)c1cccc(F)c1 | 51.2* | . | -5.2 | -2.3 | 11.6 | 90.7*
COC(=O)C(C)n1cnc2c(nnn2-c2cccc(OC)c2)c1=O (stereo not drawn) | 3.4 | . | 3.0 | 9.5 | 4.0 | .
COc1ccc(C(=O)NC(=O)CSc2n[nH]c(N)n2)cc1 | 0.0 | . | -0.1 | -4.1 | -4.2 | .
Cc1ccccc1CS(=O)(=O)Cc1ccc(C(=O)NCCCN2CCOCC2)o1 | 1.6 | 4.1 | -1.1 | 8.0 | 6.2 | .

Bioassay records from PubChem BioAssay.
